In the library only some 3.9% were active in any assay of this set; here they are far more common.
TAAR1 agonist: human TAAR1 agonism. Q96RJ0. CHO RD-HGA16 TAAR1, Fluo-8 calcium fluorescence; vehicle wells 0%, saturating PEA agonist 100%. activation, % at 3 µM. 360,000 tested, 0.99% active. AID 624467;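 active means activation above the mean activation of all test compounds in the run plus 3 SD, cut at about 38% in these data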
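System: CHO-derived RD-HGA16 cells with stable Gα16 and human TAAR1. Times: 17-24 h plating, Fluo-8 75 min 37 °C, 30 min RT. Measured by: calcium-sensitive Fluo-8 signal, excitation 470-495, emission 515-575 nm. Read-out basis: % activation relative to PEA EC100 response. Control set: DMSO and PEA EC100. Repeats: no replicates (n 1).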
TAAR1 antag: antagonists of human TAAR1 | 360,000 tested, 1.5% active | AID 624466 | inhibition, % at 3 µM | CHO RD-HGA16 TAAR1, Fluo-8 calcium fluorescence, antagonist;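 active means inhibition above a per-plate cutoff, the mean inhibition of test compounds on that plate plus 3 SD, cut at about 49% in these data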
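System: CHO RD-HGA16 cells bearing hTAAR1. Reagent: EC80 β-phenethylamine stimulus. Schedule: seeding 17-24 h prior, 75-min 37 °C, 30-min RT dye loading. Signal: Fluo-8 intracellular calcium dye fluorescence, real-time kinetic reads. Read-out: % inhibition from peak post-agonist over basal fluorescence ratio. Benchmarks: vehicle wells and EC80 agonist wells. Replicates: n of 1.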
ANO1 activ: activates or potentiates the mouse TMEM16A chloride channel; 340,000 tested, 0.3% active; HEK293 TMEM16A/YFP-H148Q/I152L, iodide quench fluorescence; stronger effect = lower value; Q8BHY3; B-score at 10 µM;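 active means fluorescence-ratio B-score plate-corrected deviation score at least 3 library SD below zero, with starting fluorescence score within 5 deviations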;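 further: channel opened by trigger with iodide after compound preincubation; score built on the fluorescence ratio of max minus min over baseline; more negative score means more quench and so TMEM16A activation or potentiation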
CRFBP-R2 block: antagonists of CRF-binding protein/CRF-R2 receptor complex. HEK293 CRF-R2/CRF-BP, CRF-induced calcium fluorescence. inhibition, % at 11.8 µM. 350,000 tested, 0.59% active. AID 588475;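 active means inhibition of the ligand-induced calcium signal above about 50% at the single tested concentration, limit read from the data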
ANO1 block: inhibitors of mouse TMEM16A calcium-activated chloride channel; normalized B-score (activity score, 25-100; higher = stronger inhibition) at 10 µM; Q8BHY3; 310,000 tested, 1.2% active; HEK293 TMEM16A/YFP iodide influx fluorescence, ionomycin;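 active means ratio plate-corrected score three or more library SD toward inhibition, starting fluorescence score within five deviations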;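 further: score derived from kinetic fluorescence span divided by baseline fluorescence per well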
CRFBP-R2 agonist: CRF-BP/CRF-R2 complex agonism; HEK293 CRF-R2/CRF-BP, calcium dye fluorescence (FLIPR); percent of saturating CRF peptide response; activation, % at 13.2 µM; 350,000 tested, 0.46% active; AID 588473;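 active means activation of at least 50%, plus an integration ratio under a set limit after plate pattern correction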
TMEM16A reconf: re-confirmation of mouse TMEM16A chloride channel inhibitors; HEK293 TMEM16A/YFP-H148Q, iodide quench fluorescence; ionomycin added to raise cell calcium; shares compounds with ANO1 block; AID 652189; inhibition, % at 10 µM; 2,300 tested, 39% active;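 active means mean duplicate percent inhibition, scaled so buffer wells are 0 and the reference blocker 100, over three buffer SD above buffer mean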
HEK293 Ca mobil: calcium mobilization counter-screen hit for TMEM16A inhibitor series; TMEM16A/YFP HEK293, Fluo4 calcium mobilization; shares compounds with ANO1 block; calcium response (% of ionomycin), % at 10 µM; 2,300 tested, 2% active;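 active means duplicate-averaged calcium signal over 20% of the ionomycin maximum, relative to buffer baseline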;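 further: each well's signal is peak minus trough fluorescence divided by its pre-addition baseline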
YFP-HEK293 quench: acts in parental YFP-HEK293 cells lacking TMEM16A, counter-screen; shares compounds with ANO1 block; iodide YFP quench, ionomycin; YFP ratio F(max-min)/F0 at 10 µM; 2,300 tested, under 10 active; AID 652233;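 active means yellow fluorescent protein signal ratio exceeding the buffer control mean by over 5 SD of those controls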;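 further: ratio is mean of duplicate wells from kinetic YFP trace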
ClC-1 rat inh: rat ClC-1 inhibition, TMEM16A specificity screen; shares compounds with ANO1 block; CHO ClC-1-YFP, iodide influx fluorescence quench; iodide control reads 0, buffer control 100; ratio percent, % at 10 µM; 2,300 tested, under 10 active; AID 652236;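 active means duplicate-mean ratio percent above the mean of iodide-only control wells, which defines zero, plus 5 of their SD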;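 further: higher percent means stronger block of ClC-1 iodide influx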
Target sequence (P35524 whole entry, looked up): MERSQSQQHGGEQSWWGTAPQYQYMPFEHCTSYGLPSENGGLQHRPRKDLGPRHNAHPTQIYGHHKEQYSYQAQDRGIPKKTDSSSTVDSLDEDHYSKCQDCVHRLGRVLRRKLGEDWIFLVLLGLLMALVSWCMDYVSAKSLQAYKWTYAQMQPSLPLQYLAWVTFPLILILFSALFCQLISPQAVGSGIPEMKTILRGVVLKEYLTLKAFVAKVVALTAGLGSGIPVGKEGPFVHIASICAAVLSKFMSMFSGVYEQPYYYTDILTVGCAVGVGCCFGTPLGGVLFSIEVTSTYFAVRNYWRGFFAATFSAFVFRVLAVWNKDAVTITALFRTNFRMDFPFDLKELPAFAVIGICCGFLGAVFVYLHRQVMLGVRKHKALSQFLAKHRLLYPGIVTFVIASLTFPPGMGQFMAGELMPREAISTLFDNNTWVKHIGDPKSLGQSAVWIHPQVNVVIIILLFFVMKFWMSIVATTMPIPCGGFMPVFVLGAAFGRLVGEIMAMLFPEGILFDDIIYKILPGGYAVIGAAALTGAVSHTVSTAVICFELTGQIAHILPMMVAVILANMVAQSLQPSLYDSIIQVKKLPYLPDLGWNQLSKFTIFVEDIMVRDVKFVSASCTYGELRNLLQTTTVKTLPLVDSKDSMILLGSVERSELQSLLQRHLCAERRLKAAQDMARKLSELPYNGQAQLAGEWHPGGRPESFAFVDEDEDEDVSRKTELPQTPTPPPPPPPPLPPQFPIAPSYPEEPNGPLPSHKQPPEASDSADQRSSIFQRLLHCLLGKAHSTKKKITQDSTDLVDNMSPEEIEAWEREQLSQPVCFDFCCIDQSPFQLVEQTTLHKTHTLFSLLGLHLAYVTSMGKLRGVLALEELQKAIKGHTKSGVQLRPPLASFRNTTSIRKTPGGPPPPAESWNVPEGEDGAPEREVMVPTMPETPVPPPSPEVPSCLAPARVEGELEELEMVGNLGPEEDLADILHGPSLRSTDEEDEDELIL
Numbers stand for hits; . = inactive; / = not tested or not shown.

SMILES	TAAR1 agonist	TAAR1 antag	ANO1 activ	CRFBP-R2 block	ANO1 block	CRFBP-R2 agonist	TMEM16A reconf	HEK293 Ca mobil	YFP-HEK293 quench	ClC-1 rat inh
Cc1cc(C)cc(NC(=O)c2nnn(Cc3cc(C)ccc3C)c2N)c1	/	/	-4.6	.	25	54	42%	.	.	.
NS(=O)(=O)c1cccc(NC(=O)c2cccc(Oc3ccccc3)c2)c1	.	.	.	.	.	.	/	/	/	/
Cc1ccnc(NC(=O)COc2ccc3oc4c(c3c2)CCCC4)c1	.	.	.	.	100	.	.	.	.	.
CCN(CC)CCNC(=O)c1ccc(NC(=O)c2ccc(S(=O)(=O)N(C)c3ccccc3OC)cc2)cc1	.	.	.	.	/	.	/	/	/	/
CC(=O)Nc1ccc(S(=O)(=O)NCCc2ccc(F)cc2)cc1	.	.	.	.	.	.	/	/	/	/
O=C(NCCN1CCC(n2c(=O)[nH]c3ccccc32)CC1)c1ccc(F)c(F)c1	.	.	/	/	/	/	/	/	/	/
CCN1CCN(C(=O)c2ccc3c(c2)N(Cc2ccccc2F)C(=O)c2ccccc2S3(=O)=O)CC1	.	.	.	.	.	.	/	/	/	/
CCc1cc(C(=O)Cc2ccc(F)cc2)c(O)cc1O	.	.	.	.	100	.	68%	.	.	.
CC(C)CNc1ncnc2[nH]ncc12	.	.	.	.	/	.	/	/	/	/
CCn1ncc(Br)c1C(=O)Nc1ccccc1C(F)(F)F	.	.	.	.	.	.	/	/	/	/
COCCNCCCOc1ccc(C(C)(C)c2ccccc2)cc1	.	.	.	.	.	.	/	/	/	/
CC(Sc1nc2ncc(Cl)cc2[nH]1)C(=O)Nc1ccc(C(N)=O)cc1 (stereo not given)	.	.	.	.	.	.	/	/	/	/
CCn1ccnc1CN(C)C(=O)CCc1nnc(CCC2CCCCC2)o1	.	.	.	.	.	.	/	/	/	/
CCCS(=O)(=O)N1CCC(C(=O)NCCCOC)CC1	.	.	.	.	100	.	.	.	.	.
O=C(NCc1ccco1)c1ccccc1NS(=O)(=O)c1ccc(Cl)s1	.	.	.	.	100	.	.	.	.	.
CCOC(=O)c1cnc2sc3c(n2c1=O)CCCC3	.	.	.	.	100	.	.	.	.	.
COc1ccc(-c2csc(NC(=O)CCCc3nc4ccccc4c(=O)[nH]3)n2)cc1OC	.	.	.	.	.	.	/	/	/	/
COc1ccc(C(=O)Nc2nc(-c3cccs3)cs2)cc1	.	.	.	.	100	.	24%	.	.	.
Cc1ccc(C(=O)N(Cc2nc3ccccc3c(=O)[nH]2)C2CCCC2)cc1	.	.	.	.	100	.	.	.	.	.
COCCNC(=O)C1(C)CCCN(C(=O)c2ccccc2OC(F)(F)F)C1 (stereo not given)	.	.	/	/	/	/	/	/	/	/
CNC(=S)N1N=C(c2ccc(OC)cc2)CC1c1ccccc1Cl (stereo not given)	.	.	.	.	25	.	45%	.	.	.
O=C(O)C1=CC[C@@H](c2ccc(Cl)cc2)N(S(=O)(=O)c2ccc(Cl)cc2)[C@H]1c1ccc(F)cc1	.	.	.	.	100	.	.	.	.	.
O=C(Cc1ccccc1)Nc1ccccc1Sc1ccccc1	.	.	.	.	.	.	/	/	/	/
CCC(=O)c1ccc(OCC(O)Cn2c(C)nc3ccccc32)cc1 (stereo not given)	.	.	.	.	.	.	/	/	/	/
CN(C)c1cc[n+](CC(=O)Nc2ccc(OC(F)F)cc2)cc1	.	.	.	.	.	.	/	/	/	/
SMILES	TAAR1 agonist	TAAR1 antag	ANO1 activ	CRFBP-R2 block	ANO1 block	CRFBP-R2 agonist	TMEM16A reconf	HEK293 Ca mobil	YFP-HEK293 quench	ClC-1 rat inh
Cc1ccc2c(C)c(C(=O)N(C)Cc3nccn3C)oc2c1C	.	.	.	.	.	.	/	/	/	/
COc1cccc(NS(=O)(=O)c2ccc3c(c2)CCN3C(C)=O)c1	.	.	.	.	.	.	/	/	/	/
O=C(Nc1ccc(S(=O)(=O)N2CCOCC2)cc1)C1CC1	.	.	.	.	.	.	/	/	/	/
Cc1ccc(C(=O)c2cnc3ccccc3c2-c2ccccc2)cc1	.	.	.	.	100	.	.	.	.	.
Cc1cc(OCC(=O)Nc2ccncc2)ccc1Br	.	.	.	.	100	.	.	.	.	.
Cc1cc(C(C)(C)C)oc1C(=O)N(CC(=O)NC1CCCC1)c1c(C)cccc1C	.	.	.	.	100	.	26%	.	.	.
COc1ccc(CC(=O)OCC(=O)N2CCCc3ccccc32)cc1OC	.	.	.	.	.	.	/	/	/	/
CSc1nc2ccc(NS(=O)(=O)c3ccc4c(c3)OCCO4)cc2s1	.	.	.	.	100	.	18%	.	.	.
Cn1c(SCC(=O)NC2CCS(=O)(=O)C2)nnc1-c1ccco1 (stereo not given)	.	.	.	.	/	.	/	/	/	/
COc1ccccc1-c1nc(C#N)c(N2CCc3ccccc3C2)o1	.	.	.	.	100	.	.	.	.	.
O=C(Nc1cccnc1)c1ccc(CN2CCc3ccccc3C2)cc1	.	.	.	.	25	.	22%	.	.	.
Cc1nc(-c2ccc(Cl)cc2)sc1C1(C)CC(c2ccc(Cl)cc2)=NO1 (stereo not given)	.	.	.	.	25	.	.	.	.	.
CC(C)NC(=S)N/N=C/c1ccccc1[N+](=O)[O-]	.	.	.	.	.	.	/	/	/	/
Cc1cccc(C)c1-n1nnnc1C(c1ccnc2ccccc12)N1CCN(C(=O)OC(C)(C)C)CC1 (stereo not given)	.	.	/	/	/	/	/	/	/	/
CCN1CCN(CC(O)COC(C)C)CC1 (stereo not given)	.	.	.	.	25	.	.	.	.	.
COc1ccc(NS(=O)(=O)c2ccc(-c3cnc(C4CC4)o3)cc2)cc1OC	.	.	.	.	25	.	34%	.	.	.
Cc1ccc(NC(=O)CC2=NC(=O)C(CC(=O)Nc3ccccc3F)S2)cc1 (stereo not given)	.	.	.	.	.	.	.	.	.	.
